Test results as given in ChEMBL document CHEMBL3769384, “Discovery of Tetrahydropyrazolopyridine as Sphingosine 1-Phosphate Receptor 3 (S1P3)-Sparing S1P1 Agonists Active at Low Oral Doses” (J Med Chem, 2016).

How the values were obtained:
[1] = system: Rattus norvegicus; assay: Lymphopenia activity in oral dosed Lewis rat
[2] = Lipophilicity, log D of the compound at pH 10.5 by chromatography; format: physicochemical; conditions: buffer
[3] = molecular target: T1, Sphingosine 1-phosphate receptor 4 (Homo sapiens, UniProt O95977); assay: Agonist activity at human S1P4 receptor expressed in CHO-K1 cells by aequorin calcium accumulation assay; format: functional, cell-based
T1 sequence (O95977 whole entry): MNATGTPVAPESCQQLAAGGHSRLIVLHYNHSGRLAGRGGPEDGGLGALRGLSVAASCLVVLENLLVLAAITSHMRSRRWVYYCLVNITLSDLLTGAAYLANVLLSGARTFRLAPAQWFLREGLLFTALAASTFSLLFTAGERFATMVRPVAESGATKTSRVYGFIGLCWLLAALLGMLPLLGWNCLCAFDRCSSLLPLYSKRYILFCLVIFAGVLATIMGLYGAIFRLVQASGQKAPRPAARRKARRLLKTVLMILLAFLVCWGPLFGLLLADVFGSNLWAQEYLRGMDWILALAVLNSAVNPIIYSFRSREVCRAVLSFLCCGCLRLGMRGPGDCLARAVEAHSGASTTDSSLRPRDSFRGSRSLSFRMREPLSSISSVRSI
Summary of the method: (§1)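 CHO-K1 aequorin lines revived in DMEM F12 with 10% charcoal-stripped FBS, recovered 30 min at 37°C, then loaded 18-24 h at room temperature in the dark with 5 µM coelenterazine at 2.5x10^6 cells/mL. Cells were added at 1x10^5/well to compound, and flash luminescence was recorded immediately.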

[4] = molecular target: T2, Cytochrome P450 3A4 (Homo sapiens, UniProt P08684); assay: Inhibition of human CYP3A4 coexpressed in Escherichia coli with human NADPH reductase using atorvastatin as substrate at 0.1 to 100 uM by fluorescence assay; format: ADME; conditions: TDE = time-dependent effect
T2 sequence (P08684 whole entry): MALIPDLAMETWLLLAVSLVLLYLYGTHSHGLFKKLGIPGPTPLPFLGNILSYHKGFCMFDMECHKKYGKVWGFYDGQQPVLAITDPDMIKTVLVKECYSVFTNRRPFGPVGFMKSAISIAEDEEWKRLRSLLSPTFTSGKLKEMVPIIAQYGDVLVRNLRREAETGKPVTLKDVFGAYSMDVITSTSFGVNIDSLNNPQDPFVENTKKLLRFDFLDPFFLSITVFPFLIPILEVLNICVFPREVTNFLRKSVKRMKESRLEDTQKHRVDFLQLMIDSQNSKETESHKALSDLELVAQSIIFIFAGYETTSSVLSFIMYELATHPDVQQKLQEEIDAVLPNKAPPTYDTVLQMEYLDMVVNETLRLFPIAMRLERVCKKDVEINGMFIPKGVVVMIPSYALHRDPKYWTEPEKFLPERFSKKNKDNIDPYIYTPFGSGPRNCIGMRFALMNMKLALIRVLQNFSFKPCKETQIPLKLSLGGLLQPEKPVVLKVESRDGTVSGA

[5] = Intrinsic clearance in cynomolgus monkey hepatocytes at 0.5 uM after 2 hrs by LC-MS/MS analysis; format: ADME, cell-based, Macaca fascicularis, Hepatocyte
[6] = system: Salmonella typhimurium; assay: Mutagenicity in Salmonella typhimurium by Ames test; format: toxicity, organism-based; conditions: salmonella enterica subsp. enterica serovar typhimurium
[7] = molecular target: Cytochrome P450 2C9 (Homo sapiens, UniProt P11712); assay: Inhibition of CYP2C9 (unknown origin) coexpressed in Escherichia coli with human NADPH reductase using 7-methoxy-4-trifluoromethylcoumarin-3-acetic acid as substrate after 10 mins by fluorescence assay; format: ADME
Cytochrome P450 2C9, sequence (P11712 whole entry, canonical isoform): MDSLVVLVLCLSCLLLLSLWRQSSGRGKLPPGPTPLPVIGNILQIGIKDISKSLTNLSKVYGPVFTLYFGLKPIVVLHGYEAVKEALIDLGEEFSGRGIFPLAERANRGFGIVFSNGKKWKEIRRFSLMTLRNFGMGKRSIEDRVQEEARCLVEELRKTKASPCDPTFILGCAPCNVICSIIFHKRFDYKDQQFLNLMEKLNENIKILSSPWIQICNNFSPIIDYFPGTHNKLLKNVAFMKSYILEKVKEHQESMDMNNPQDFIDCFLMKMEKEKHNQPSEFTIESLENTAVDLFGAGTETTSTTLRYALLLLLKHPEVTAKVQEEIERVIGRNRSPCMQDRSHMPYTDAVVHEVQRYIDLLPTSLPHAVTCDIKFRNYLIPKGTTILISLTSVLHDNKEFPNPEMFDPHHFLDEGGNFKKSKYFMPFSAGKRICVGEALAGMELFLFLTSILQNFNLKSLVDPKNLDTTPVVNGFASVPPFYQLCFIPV
Summary of the method: (§2)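 Recombinant CYP co-expressed in E. coli with human NADPH reductase, incubated with an isoform-specific pro-fluorescent substrate and compound (nine concentrations, 0.1-100 µM) plus a 0.2 mM NADPH regenerating system for 10 min at 37°C. Fluorescent metabolite formation was monitored.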

[8] = molecular target: Sphingosine 1-phosphate receptor 2 (Homo sapiens, UniProt O95136); assay: Agonist activity at human S1P2 receptor expressed in Saccharomyces cerevisiae after 24 hrs by reporter gene assay
Sphingosine 1-phosphate receptor 2, sequence (O95136 whole entry): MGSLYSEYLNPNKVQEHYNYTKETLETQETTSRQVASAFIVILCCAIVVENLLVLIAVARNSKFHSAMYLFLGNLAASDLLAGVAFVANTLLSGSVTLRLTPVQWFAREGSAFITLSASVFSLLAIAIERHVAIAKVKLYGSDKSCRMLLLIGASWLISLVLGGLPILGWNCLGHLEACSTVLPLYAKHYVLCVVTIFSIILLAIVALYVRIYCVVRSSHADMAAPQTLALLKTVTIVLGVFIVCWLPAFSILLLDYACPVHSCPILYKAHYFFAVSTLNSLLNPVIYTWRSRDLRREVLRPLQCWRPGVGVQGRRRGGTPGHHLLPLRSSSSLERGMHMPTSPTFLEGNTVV
Summary of the method: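 S. cerevisiae with integrated S1P2 under the GPD promoter, seeded at 0.02 OD600 in histidine-free minimal medium with 5 mM 3-aminotriazole and 100 µM fluorescein-di-(β-D-glucopyranoside). Agonist-driven growth was read as fluorescein fluorescence (ex 485/em 535 nm) after 24 h at 30°C.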

[9] = Lipophilicity, log D of the compound at pH 2 by chromatography; format: physicochemical; conditions: buffer
[10] = molecular target: T2, Cytochrome P450 3A4; assay: Inhibition of human CYP3A4 by VG metabolism assay; format: ADME
[11] = Fraction unbound in CD1 mouse blood after 4 hrs by LC-MS/MS analysis; format: ADME, tissue-based
Summary of the method: (§3)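 Fresh blood (CD rat, CD1 mouse, Beagle dog, single human donor) spiked at 1000 ng/mL and dialysed against PBS by rapid equilibrium dialysis for 4 h at 37°C. Matrix-matched LC-MS/MS; unbound fraction taken from the buffer/blood peak area ratio.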

[12] = molecular target: T2, Cytochrome P450 3A4; assay: Inhibition of human CYP3A4 coexpressed in Escherichia coli with human NADPH reductase using nifedipine as substrate at 0.1 to 100 uM by fluorescence assay; format: ADME; conditions: TDE = time-dependent effect
[13] = molecular target: T2, Cytochrome P450 3A4; assay: Inhibition of human CYP3A4 by VR metabolism assay; format: ADME
[14] = molecular target: T2, Cytochrome P450 3A4; assay: Inhibition of human CYP3A4 coexpressed in Escherichia coli with human NADPH reductase using midazolam as substrate at 0.1 to 100 uM by fluorescence assay; format: ADME; conditions: TDE = time-dependent effect
[15] = Fraction unbound in human blood after 4 hrs by LC-MS/MS analysis; format: ADME, tissue-based; summary of the method: as §3
[16] = Oral bioavailability in rat; format: ADME, organism-based; conditions: in vivo
[17] = molecular target: Sphingosine 1-phosphate receptor 5 (Homo sapiens, UniProt Q9H228); assay: Agonist activity at human S1P5 receptor expressed in CHO-K1 cells by aequorin calcium accumulation assay; format: functional, cell-based; summary of the method: as §1
Sphingosine 1-phosphate receptor 5, sequence (Q9H228 whole entry): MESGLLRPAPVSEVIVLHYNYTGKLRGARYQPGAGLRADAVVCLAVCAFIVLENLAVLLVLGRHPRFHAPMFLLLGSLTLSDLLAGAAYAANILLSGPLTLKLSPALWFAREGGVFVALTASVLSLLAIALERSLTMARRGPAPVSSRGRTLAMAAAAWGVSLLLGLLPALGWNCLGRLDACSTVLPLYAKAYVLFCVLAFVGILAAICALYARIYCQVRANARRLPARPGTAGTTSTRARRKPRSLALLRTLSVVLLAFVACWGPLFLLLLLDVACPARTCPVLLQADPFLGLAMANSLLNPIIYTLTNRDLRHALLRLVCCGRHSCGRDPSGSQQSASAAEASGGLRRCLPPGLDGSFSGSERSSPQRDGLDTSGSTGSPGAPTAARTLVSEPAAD

[18] = Fraction unbound in CD rat blood after 4 hrs by LC-MS/MS analysis; format: ADME, tissue-based; summary of the method: as §3
[19] = Fraction unbound in beagle dog blood after 4 hrs by LC-MS/MS analysis; format: ADME, tissue-based, Canis lupus familiaris; summary of the method: as §3
[20] = molecular target: Sphingosine 1-phosphate receptor 1 (Homo sapiens, UniProt P21453); assay: Agonist activity at human S1P1 receptor expressed in RH7777 cells by [35S]GTP-gammaS accumulation assay; format: cell-based
Sphingosine 1-phosphate receptor 1, sequence (P21453 whole entry): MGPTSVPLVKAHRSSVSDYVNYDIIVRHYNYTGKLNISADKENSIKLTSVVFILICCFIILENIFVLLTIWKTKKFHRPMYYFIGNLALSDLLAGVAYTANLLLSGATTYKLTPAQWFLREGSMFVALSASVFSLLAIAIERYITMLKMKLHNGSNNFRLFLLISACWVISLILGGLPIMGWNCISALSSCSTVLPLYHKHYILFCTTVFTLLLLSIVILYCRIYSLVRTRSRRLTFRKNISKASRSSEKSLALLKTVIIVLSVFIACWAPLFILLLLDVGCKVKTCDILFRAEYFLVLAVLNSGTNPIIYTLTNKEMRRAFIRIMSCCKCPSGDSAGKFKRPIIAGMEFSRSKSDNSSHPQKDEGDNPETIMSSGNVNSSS
Summary of the method: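 RH7777 S1P1 membranes (1.5 µg/well) precoupled 30 min on ice to WGA SPA beads in 20 mM HEPES, 10 mM MgCl2, 100 mM NaCl, pH 7.4, with 10 µM GDP and 90 µg/mL saponin (final). 0.5 nM [35S]GTPγS final added to compound; plates read immediately by scintillation proximity.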

[21] = Intrinsic clearance in beagle dog hepatocytes at 0.5 uM after 2 hrs by LC-MS/MS analysis; format: ADME, cell-based, Canis lupus familiaris, Hepatocyte
Summary of the method: (§4)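 Compound at 0.5 µM incubated with pooled cryopreserved hepatocytes (0.7 million cells/mL) in Williams Medium E at 37°C under CO2/O2. Supernatants analysed by LC-MS/MS. CLi was derived from a first-order rate constant, scaled with 1.2x10^8 cells/g liver (human, rat, mouse) or 2.4x10^8 cells/g liver (dog).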

[22] = molecular target: Cytochrome P450 2C19 (Homo sapiens, UniProt P33261); assay: Inhibition of CYP2C19 (unknown origin) coexpressed in Escherichia coli with human NADPH reductase using 3-butyryl-7-methoxycoumarin as substrate after 10 mins by fluorescence assay; format: ADME; summary of the method: as §2
Cytochrome P450 2C19, sequence (P33261 whole entry): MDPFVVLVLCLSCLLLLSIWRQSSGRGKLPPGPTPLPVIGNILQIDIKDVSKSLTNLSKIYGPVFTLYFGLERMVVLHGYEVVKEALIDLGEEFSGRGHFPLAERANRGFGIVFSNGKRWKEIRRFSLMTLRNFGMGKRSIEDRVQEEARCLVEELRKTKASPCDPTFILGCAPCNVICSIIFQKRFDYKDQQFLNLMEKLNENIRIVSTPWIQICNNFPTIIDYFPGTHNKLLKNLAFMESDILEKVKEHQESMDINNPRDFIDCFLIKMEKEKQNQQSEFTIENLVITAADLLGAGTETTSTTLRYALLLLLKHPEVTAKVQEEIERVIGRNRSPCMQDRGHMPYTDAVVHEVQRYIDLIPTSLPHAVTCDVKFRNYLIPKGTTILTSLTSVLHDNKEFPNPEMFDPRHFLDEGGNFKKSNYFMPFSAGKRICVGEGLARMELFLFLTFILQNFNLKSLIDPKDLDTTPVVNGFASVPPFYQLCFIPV

[23] = system: Hepatocyte; assay: Intrinsic clearance in human hepatocytes at 0.5 uM after 2 hrs by LC-MS/MS analysis; format: ADME, cell-based; summary of the method: as §4
[24] = system: Hepatocyte; assay: Intrinsic clearance in CD1 mouse hepatocytes at 0.5 uM after 2 hrs by LC-MS/MS analysis; format: ADME, cell-based; summary of the method: as §4
[25] = Passive permeability from apical to basolateral side in MDCK2-MDR1 cells after 90 mins by LC-MS/MS analysis; format: ADME, cell-based, Canis lupus familiaris, MDCK-II; conditions: dog, MDCK-MDR1; read-out: permeability
Summary of the method: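 MDCKII-MDR1 monolayers used 3-4 days after seeding on inserts. Apical FaSSIF at pH 5.5 or 7.4; basolateral DMEM pH 7.4 with 1% HSA. Both sides contained 2 µM GF120918 and were preincubated 30 min. A→B transport measured in triplicate after 90 min at 37°C with shaking.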

[26] = Activation of CYP1A (unknown origin); format: ADME; conditions: human
[27] = Lipophilicity, log D of the compound at pH 7.4 by chromatography; format: physicochemical; conditions: buffer
[28] = system: Hepatocyte; assay: Intrinsic clearance in Sprague-Dawley rat hepatocytes at 0.5 uM after 2 hrs by LC-MS/MS analysis; format: ADME, cell-based; summary of the method: as §4

For `Cc1c2c(nn1-c1nnc(-c3ccc(OC(C)C)c(Cl)c3)s1)CCN(CCC(=O)O)C2`, the IC50 [1] was 0.006 µM, the chromatographic logD [2] was 1.53 and the EC50 [3] was over 39.8 µM. The “inhibition (INH)” value [4] was “tde”, the CLH [5] was 4.2 mL/min/g and the Activity [6] was “Non-toxic”. The IC50 [7] was over 50 µM, the EC50 [8] was over 31.6 µM and the chromatographic logD [9] was 1.03. For the same compound, the IC50 [10] was over 50 µM, the fraction unbound at 4 h [11] was 0.011 and the “inhibition (INH)” value [12] was “tde”. For the same compound, the IC50 [13] was over 50 µM, the “inhibition (INH)” value [14] was “tde” and the fraction unbound at 4 h [15] was 0.008. It also gave a bioavailability [16] of 52%, an EC50 [17] of 0.0166 µM and a fraction unbound at 4 h [18] of 0.014. For the same compound, the fraction unbound at 4 h [19] was 0.011, the EC50 [20] was 0.00631 µM and the CLH [21] was 6 mL/min/g. It also gave an IC50 [22] of over 50 µM, a CLH [23] of 1.8 mL/min/g and a CLH [24] of under 0.85 mL/min/g. The Papp A→B at 1.5 h [25] was 14.7 ×10⁻⁶ cm/s, the Activity [26] was “Not Active” and the chromatographic logD [27] was 3.73. The CLH [28] was 3.2 mL/min/g.
